The source of these data is ChEMBL document CHEMBL3085762, “Expeditious synthesis, enantiomeric resolution, and enantiomer functional characterization of (4-(4-bromophenyl)-3a,4,5,9b-tetrahydro-3H-cyclopenta[c]quinoline-8-sulfonamide (4BP-TQS): an allosteric agonist-positive allosteric modulator of α7 nicotinic acetylcholine receptors” (J Med Chem, 2013).

Activity calls are given as the source filed them. No cut-off for these calls is given here.

Holding throughout (assay type): cell-based
The target in experiment [1] is T1, Neuronal acetylcholine receptor subunit alpha-7 (Homo sapiens, UniProt P36544). The experiment is described as follows: Allosteric agonist activity at human alpha7 nAChR expressed in Xenopus oocytes at 10 uM preincubated for 5 mins by two-electrode voltage clamp method. The essentials:
(§1)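 Xenopus oocytes expressing human α7 receive control 60 μM ACh, then 10 μM drug alone or with 10 μM of the other enantiomer. Pre-incubation is 30 s or 5 min, followed by ACh to assess potentiation. Responses are measured over a 120-second interval from the start of drug application. Potentiation is followed over 20 minutes. Two-electrode voltage clamp.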
For orientation: In two-electrode clamp one electrode senses voltage and the other passes current.

For experiment [2], the target named is T1, Neuronal acetylcholine receptor subunit alpha-7. The experiment is described as follows: Positive allosteric modulation of human alpha7 nAChR expressed in Xenopus oocytes assessed as potentiation of ACh-induced response at 30 uM measured over 5 mins by two-electrode voltage clamp method in presence of choline. A digest of the protocol: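 α7-expressing Xenopus oocytes get control 60 μM ACh applications, then 300 μM choline together with 30 μM drug (racemate or single enantiomer). Potentiation is measured by two-electrode voltage clamp and normalized to the initial ACh controls.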

Experiment [3] has the same target. The experiment is described as follows: Positive allosteric modulation of human alpha7 nAChR expressed in Xenopus oocytes assessed as potentiation of ACh-induced response at 10 uM treated 4 mins prior to ACh addition by two-electrode voltage clamp method.
Experiment [4] shares this target. The experiment is described as follows: Positive allosteric modulation of human alpha7 nAChR expressed in Xenopus oocytes assessed as potentiation of ACh-induced response at 10 uM preincubated for 5 mins measured over 20 mins by two-electrode voltage clamp method. The essentials: as §1
Experiment [5] shares this target. The experiment in a line: Allosteric agonist activity at human alpha7 nAChR expressed in Xenopus oocytes at 10 uM measured over 120 secs by two-electrode voltage clamp method. A digest of the protocol:
as §1

Experiment [6] shares this target. The experiment is described as follows: Allosteric agonist activity at human alpha7 nAChR expressed in Xenopus oocytes after 20 secs by two-electrode voltage clamp method. A digest of the protocol:
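Human α7 nAChR in Xenopus oocytes under two-electrode voltage clamp. Control applications of 60 μM ACh come first, then a standard 20-second drug application over a range of concentrations. Net-charge response is normalized to the mean of the two initial ACh controls. At least four oocytes per condition. EC50 is taken from the concentration-response curve.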

Experiment [7] has the same target. The experiment in a line: Positive allosteric modulation of human alpha7 nAChR expressed in Xenopus oocytes assessed as potentiation of ACh-induced response after 20 secs by two-electrode voltage clamp method.
The target is the same in experiment [8]. The experiment is described as follows: Positive allosteric modulation of human alpha7 nAChR expressed in Xenopus oocytes assessed as potentiation of ACh-induced response at 10 uM measured over 120 secs by two-electrode voltage clamp method.
Experiment [9] has the same target. The experiment in a line: Agonist activity at human alpha7 nAChR expressed in Xenopus oocytes at 60 uM after 5 mins by two-electrode voltage clamp method relative to ACh.
Experiment [10] has the same target. The experiment is described as follows: Potency index, ratio of ACh EC50 to compound EC50 for human alpha7 nAChR expressed in Xenopus oocytes.

T1 sequence (P36544 whole entry): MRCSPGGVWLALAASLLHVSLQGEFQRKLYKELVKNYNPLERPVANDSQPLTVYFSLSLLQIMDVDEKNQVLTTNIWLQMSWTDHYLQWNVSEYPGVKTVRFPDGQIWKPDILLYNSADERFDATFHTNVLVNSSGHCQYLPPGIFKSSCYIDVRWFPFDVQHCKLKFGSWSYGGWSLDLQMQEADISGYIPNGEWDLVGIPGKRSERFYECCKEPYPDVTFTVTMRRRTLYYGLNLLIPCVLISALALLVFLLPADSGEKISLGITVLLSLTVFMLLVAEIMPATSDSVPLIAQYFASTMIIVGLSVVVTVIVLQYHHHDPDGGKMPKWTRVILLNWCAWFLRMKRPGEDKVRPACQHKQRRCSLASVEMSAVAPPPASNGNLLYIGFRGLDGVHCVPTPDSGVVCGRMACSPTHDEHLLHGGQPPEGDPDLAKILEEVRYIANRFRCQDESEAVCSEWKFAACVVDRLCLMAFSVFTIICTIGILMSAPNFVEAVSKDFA

Take `NS(=O)(=O)c1ccc2c(c1)[C@H]1C=CC[C@H]1[C@@H](c1ccc(Br)cc1)N2`: the outcome in [1], in experiment [2], in experiment [3], in experiment [4] and in experiment [5] was Active. Further, it took 28 µM to reach a half-maximal effect in experiment [6] (EC50). Also, the Activity result in [7] was “Dose-dependent effect”.
With `NS(=O)(=O)c1ccc2c(c1)[C@@H]1C=CC[C@@H]1[C@H](c1ccc(Br)cc1)N2`, the outcome in experiment [8] and in [5] was inactive.
`NS(=O)(=O)c1ccc2c(c1)[C@H]1C=CC[C@H]1C(c1ccc(Br)cc1)N2` (mixture of isomers): in experiment [2], the outcome was Active. In addition, the fold change (FC) in [9] was determined as 45. Further, in experiment [10], the Ratio EC50 amounted to 8.
